# Data: PubChem BioAssay AID821 (SRMLSC, 2007)
# System: LL 47 lung fibroblast viability, ATP luminescence
# Experiment: LL 47 lung fibroblast growth inhibition, concentration-response, selectivity test for endothelial growth inhibitor program, cellular, luminescent ATP readout (AID 821);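 further: cells exposed to compound for 72 h at 37 °C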
# Outline: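 Assay system: LL 47 human lung fibroblasts; Compound: dose series 0.039–20 µM final, 0.2% DMSO; Schedule: 72 h compound treatment at 37 °C after overnight attachment; Technique: CellTiter-Glo luminescence; Evaluation: percent viability relative to untreated wells, EC50 via 4-parameter fit.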
row,SMILES,EC50
1,Cn1c(=O)n(C)c2cc(C(=O)Nc3ccc4c(c3)OCO4)ccc21,12.9 µM
2,Cc1cc(C)n(S(=O)(=O)/C=C/c2ccccc2)n1,9.12 µM
3,O=C(Oc1cccc2cccnc12)c1cccs1,4.21 µM
4,CSc1nncc(=O)[nH]1,13.1 µM
5,O=C(Oc1cccc2cccnc12)c1ccc2c(c1)OCCO2,6.78 µM
6,CC1=CC(C)(C)Nc2ccc(OC(=O)c3cccnc3)cc21,7.47 µM
7,COc1ccc(-c2cc(C#N)nc(N3CCNCC3)n2)cc1,11.8 µM
8,O=C(Nc1nnc(-c2ccccc2SCc2ccccc2F)s1)Nc1ccccc1F,16.2 µM
9,Oc1ccccc1-c1nnc(SCCN2CCOCC2)n1Cc1ccccc1,1.48 µM
10,COc1cc(C(=O)Oc2c(CN3CCOCC3)cc(Cl)c3cccnc23)cc(OC)c1OC,4.05 µM
11,CC(C)c1nnc(NC(=O)CCS(=O)(=O)c2nc(-c3cccs3)cc(C(F)(F)F)n2)s1,12.8 µM
12,Cc1cc(C)c2ccc(N)nc2c1O,2.82 µM
13,CCOC(=O)c1c(NC(=O)CCl)sc(C(=O)N(CC)CC)c1C,6.25 µM
14,CCCCn1c(=O)c(C(=O)Nc2cnccn2)c(O)c2ccccc21,16.1 µM
15,CCOc1cccc(-n2nnnc2-c2ccc(OC)cc2)c1,19.9 µM
16,CCOC(=O)c1c(NC(=O)CSc2nc(C)cc(C)c2C#N)sc(C(C)=O)c1C,13.5 µM
17,CCC(C)(C)n1nnnc1C(c1cc2cc(C)cc(C)c2[nH]c1=O)N1CCN(Cc2ccc3c(c2)OCO3)CC1 (stereo not given),9.88 µM
18,COc1cc(/C=C(/C(=O)c2cccs2)c2nc3ccccc3[nH]2)cc(OC)c1O,8.69 µM
19,COc1ccc(N2C(=O)CC(Sc3nnc(-c4ccccc4)o3)C2=O)cc1 (stereo not given),13.2 µM
20,CCOC(=O)C(C(C)=O)c1c(Br)c(O)c(O)c2c(C(=O)c3ccc(C)cc3)coc12 (stereo not given),8.67 µM
21,CCN1CCN(c2cc(C)c3cc(NC(=O)c4ccc(OC)c(OC)c4)ccc3n2)CC1,15.2 µM
22,O=C(Oc1ccccc1-c1nnco1)c1ccc(Cl)cc1,5.03 µM
23,CCOC(=O)c1c(CC(C)C)csc1NC=O,20.4 µM
24,O=C(Oc1ccccc1)c1cccc2cccnc12,6.87 µM
25,Cc1ccc(-c2csc3ncnc(Sc4nnc(CN5CCCCCC5=O)o4)c23)cc1,5.46 µM
26,CCC(=O)OCCNc1cc(Sc2nc3ccccc3s2)c2nonc2c1[N+](=O)[O-],6.76 µM
27,c1ccc(-c2nc3nonc3nc2-c2ccccc2)cc1,15.2 µM
28,O=C1Nc2ccccc2/C1=C/C(=O)c1cccs1,6.78 µM

row,SMILES,EC50
1,COc1ccc(CN=C(C)c2c(C(F)(F)F)[nH]n(-c3nc4ccccc4s3)c2=O)cc1,18 µM
2,O=c1[nH]c2ccccc2n1C1CCN(CCCC(c2ccc(F)cc2)c2ccc(F)cc2)CC1,13.6 µM
3,CC(=O)C(C(C)=O)c1c(Cl)c(O)c(O)c2c(C(=O)c3ccccc3)coc12,14.5 µM
4,CCOc1ccccc1-n1c(CN2CCN(C(=O)c3ccco3)CC2)nc2ccccc2c1=O,5.7 µM
5,CC1=CC(C)(C)Nc2ccc(OC(=O)CN3C(=O)C4CCCCC4C3=O)cc21 (stereo not given),12.4 µM
6,C#CCn1c(=NC(=O)c2ccc(Br)s2)sc2cccc(OC)c21,20.1 µM
7,O=[N+]([O-])c1ccc(Sc2cccc3cccnc23)c([N+](=O)[O-])c1,5.03 µM
8,COc1ccc(C2Oc3ccccc3C3=C2C(c2cccs2)n2ncnc2N3)cc1 (stereo not given),19.2 µM
9,CC(Nc1nc(N2CCCC2)nc2ccccc12)c1ccccc1 (stereo not given),11.7 µM
10,Cc1ccc2oc3c(c(=O)c2c1)C(c1cccc(Br)c1)N(Cc1ccco1)C3=O (stereo not given),18.3 µM
11,N#CCC(=O)Nc1ncn(Cc2ccccc2Cl)n1,19.7 µM
12,COC(=O)CS(=O)(=O)c1nnc([C@H](Cc2ccccc2)NC(=O)OC(C)(C)C)o1,7.97 µM
13,COC(=O)CCS(=O)(=O)c1nc(-c2ccccc2)cc(C(F)(F)F)n1,14.4 µM
14,CC1=NOC(=O)/C1=C/c1ccc(-c2ccc(Cl)cc2)o1,13.9 µM
15,O=C(CN1CCCC1)Nc1ccc(-c2nc3cc(NC(=O)CN4CCCC4)ccc3o2)cc1,7.33 µM
16,COCCCn1[nH]c2c3c(ccc2c1=O)C(=O)c1ccccc1C3=O,17 µM
17,CS(=O)(=O)c1nc(-c2cccs2)cc(C(F)(F)F)n1,7.32 µM
18,Oc1c(C(Nc2ccccn2)c2ccccn2)ccc2cccnc12 (stereo not given),5.55 µM
19,O=c1cc(-c2ccccc2)[nH]n1-c1nc2ccccc2[nH]1,5.6 µM
20,Cc1cc2c(N=O)c(NO)ccc2[nH]1,2.93 µM
21,COc1ccccc1-c1nnc2n1N=C(c1ccc(O)c(O)c1)CS2,2.68 µM
22,CC(C)(C)c1nn(-c2ccccc2)c2[nH]c(=O)c(CNCc3ccc4c(c3)OCO4)cc12,20.6 µM
23,Cc1ccc(-n2c(SCC(=O)Nc3ccc4c(c3)OCO4)nnc2-c2cccs2)cc1,17.5 µM
24,COC(=O)Nc1ccc(S(=O)(=O)N2c3ccccc3CCC2C)cc1 (stereo not given),12.5 µM
25,O=C(Nc1ccc(N2CCOCC2)cc1)Nc1ccc2nc(-c3ccco3)c(-c3ccco3)nc2c1,2.18 µM
26,CC(C)=CCC/C(C)=C/CCC(C)NCCN1CCNCC1 (stereo not given),10.4 µM
27,O=C(Cn1c(=O)n(CCCC(=O)NC2CCCC2)c(=O)c2ccccc21)NCCC1=CCCCC1,19.4 µM
